According to ChEMBL document CHEMBL4680111, “Target Validation and Identification of Novel Boronate Inhibitors of the Plasmodium falciparum Proteasome” (J Med Chem, 2018):
Calls of active or inactive are those of the source. The calls are words filed in the database; no cut-off is given here.

Columns and labels:
[1] = target: T1, Proteasome subunit beta type-6 (Homo sapiens, UniProt P28072); assay: Inhibition of human 20S constitutive proteasome beta 1 subunit caspase-like activity using fluorogenic peptide Ac-nLPnLD-AMC as substrate in presence of PA28alpha incubated for 1 to 2 hrs by fluorescence microplate reader assay
T1 sequence (P28072 whole entry): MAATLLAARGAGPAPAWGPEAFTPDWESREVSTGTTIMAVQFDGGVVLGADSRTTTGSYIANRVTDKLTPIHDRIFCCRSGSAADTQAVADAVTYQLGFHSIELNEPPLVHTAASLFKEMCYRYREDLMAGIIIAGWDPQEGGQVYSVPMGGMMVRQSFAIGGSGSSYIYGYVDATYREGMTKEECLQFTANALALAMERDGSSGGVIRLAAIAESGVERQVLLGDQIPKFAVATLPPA

[2] = target: T2, Proteasome subunit beta type-9 (Homo sapiens, UniProt P28065); assay: Inhibition of human 20S immunoproteasome beta 1 subunit caspase-like activity using fluorogenic peptide Ac-nLPnLD-AMC as substrate in presence of PA28alpha incubated for 1 to 2 hrs by fluorescence microplate reader assay
T2 sequence (P28065 whole entry): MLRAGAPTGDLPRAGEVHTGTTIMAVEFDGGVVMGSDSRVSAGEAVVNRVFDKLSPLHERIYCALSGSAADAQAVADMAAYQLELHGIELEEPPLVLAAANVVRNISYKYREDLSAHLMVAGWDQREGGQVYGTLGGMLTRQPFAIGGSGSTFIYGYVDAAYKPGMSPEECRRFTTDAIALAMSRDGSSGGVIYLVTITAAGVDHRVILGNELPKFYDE

[3] = Binding affinity to Plasmodium falciparum 20S proteasome beta 2 subunit assessed as equilibrium constant using fluorogenic peptide Ac-WLR-AMC as substrate in presence of PA28alpha by fluorescence based microplate reader assay
Plasmodium falciparum [4] = assay: Binding affinity to Plasmodium falciparum 20S proteasome beta 2 subunit assessed as half-life using fluorogenic peptide Ac-WLR-AMC as substrate in presence of PA28alpha by fluorescence based microplate reader assay
Plasmodium falciparum [5] = assay: Binding affinity to Plasmodium falciparum 20S proteasome beta 5 subunit assessed as half-life using fluorogenic peptide Ac-WLA-AMC as substrate in presence of PA28alpha by fluorescence based microplate reader assay
Plasmodium falciparum [6] = assay: Inhibition of proteasome in Plasmodium falciparum trophozoite stage transfected with GFP-DD assessed as reduction in GFP-DD fusion protein degradation at 0.02 to 0.5 uM incubated for 3 hrs in absence of Shield-1 by Western blot analysis; conditions: dose 0.02-0.5 µM
Outline: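 GFP-DD reporter parasites were held in Shield-1 for 24 h, washed out, then treated as trophozoites (5% hematocrit, 5% parasitemia) with compound for 3 h at 37°C. […] Representative of four independent experiments.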

Plasmodium falciparum [7] = assay: Synergistic antiplasmodial activity against DHA-resistant and sorbitol synchronized ring stage forms of Plasmodium falciparum Cam3.II^R539T expressing K13 mutant assessed as reduction in parasitemia incubated for 3 hrs in presence of DHA by pulse exposure based Syto-61 staining dye based flow cytometry analysis; assay type: functional, organism-based
[8] = system: Plasmodium falciparum 3D7; assay: Inhibition of 20S proteasome beta 2 subunit from bortezomib resistant Plasmodium falciparum 3D7 trophozoite infected erythrocytes assessed as inhibition of BMV037 probe labeling at 1 to 10 uM incubated for 1 hr by SDS-PAGE analysis; conditions: dose 1-10 µM
[9] = target: T3, Proteasome component C5 (Homo sapiens) (UniProt P20618); assay: Inhibition of human 20S constitutive proteasome beta 1 subunit assessed as inhibition of BMV037 probe labeling at 1 to 10 uM incubated for 1 hr by SDS-PAGE analysis; conditions: dose 1-10 µM
T3 sequence (whole entry): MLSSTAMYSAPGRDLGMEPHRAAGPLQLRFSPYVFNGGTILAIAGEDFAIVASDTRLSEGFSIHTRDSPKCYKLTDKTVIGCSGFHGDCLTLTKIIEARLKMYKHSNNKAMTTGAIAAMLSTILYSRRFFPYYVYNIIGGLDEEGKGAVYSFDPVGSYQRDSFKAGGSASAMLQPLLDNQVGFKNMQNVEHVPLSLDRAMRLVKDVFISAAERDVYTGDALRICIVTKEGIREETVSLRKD
Outline: (§1)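 Purified human constitutive 20S (20 nM) was treated with compound at 37°C for 1 h, then labelled with 10 µM BMV037 at 37°C for 2 h. Samples were run on 10% Bis-Tris gel with MOPS buffer, and active subunits were detected by Cy5 fluorescence scan.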

[10] = target: T4, Proteasome Macropain subunit MB1 (Homo sapiens) (UniProt P28074); assay: Inhibition of human 20S constitutive proteasome beta 5 subunit assessed as inhibition of BMV037 probe labeling at 1 to 10 uM incubated for 1 hr by SDS-PAGE analysis; conditions: dose 1-10 µM; outline: as §1
T4 sequence (whole entry): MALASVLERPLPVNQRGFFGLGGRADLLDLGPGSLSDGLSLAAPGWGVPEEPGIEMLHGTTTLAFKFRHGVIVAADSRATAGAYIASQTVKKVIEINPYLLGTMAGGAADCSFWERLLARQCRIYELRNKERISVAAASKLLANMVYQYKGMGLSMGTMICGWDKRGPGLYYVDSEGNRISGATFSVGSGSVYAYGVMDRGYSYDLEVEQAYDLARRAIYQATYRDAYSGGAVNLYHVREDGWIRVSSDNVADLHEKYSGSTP

[11] = target: T5, Proteasome subunit beta type-9 (Homo sapiens) (UniProt P28065); assay: Inhibition of human 20S immunoproteasome beta 1 subunit assessed as inhibition of BMV037 probe labeling at 1 to 10 uM incubated for 1 hr by SDS-PAGE analysis; conditions: dose 1-10 µM
T5 sequence (whole entry): T2 sequence (P28065 whole entry)
Outline: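 Purified human immuno-20S (20 nM) was incubated with compound at 37°C for 1 h, then labelled with 10 µM BMV037 at 37°C for 2 h. Samples were run on 4-12% Bis-Tris gel with MES buffer, and active subunits were visualised by Cy5 fluorescence.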

[12] = system: Plasmodium falciparum 3D7; assay: Inhibition of 20S proteasome beta 2 subunit in bortezomib-resistant Plasmodium falciparum 3D7 assessed as inhibition of BMV037 probe labeling at 1 to 10 uM incubated for 1 hr by SDS-PAGE analysis; conditions: dose 1-10 µM
[13] = system: Plasmodium falciparum 3D7; assay: Inhibition of 20S proteasome beta 5 subunit from bortezomib resistant Plasmodium falciparum 3D7 trophozoite infected erythrocytes assessed as inhibition of BMV037 probe labeling at 1 to 10 uM incubated for 1 hr by SDS-PAGE analysis; conditions: dose 1-10 µM
[14] = target: T4, Proteasome Macropain subunit MB1 (Homo sapiens); assay: Inhibition of human 20S constitutive proteasome beta 5 subunit assessed as inhibition of BMV037 probe labeling at 10 uM incubated for 1 hr by SDS-PAGE analysis; outline: as §1
Plasmodium falciparum [15] = assay: Inhibition of proteasome in Plasmodium falciparum trophozoite stage transfected with GFP-DD assessed as reduction in GFP-DD fusion protein degradation at 0.2 to 0.5 uM incubated for 3 hrs in absence of Shield-1 by Western blot analysis; conditions: dose 0.2-0.5 µM
Outline: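 GFP-DD reporter parasites were held in Shield-1 for 24 h, then washed out. Trophozoites at 5% hematocrit and 5% parasitemia were exposed to compound for 3 h at 37°C. Saponin-isolated parasites were lysed and blotted with anti-GFP (1:1000), with anti-PfBiP as loading control. Representative of four independent experiments.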

[16] = target: T4, Proteasome Macropain subunit MB1 (Homo sapiens); assay: Inhibition of human 20S constitutive proteasome beta 5 subunit assessed as inhibition of BMV037 probe labeling at 1 uM incubated for 1 hr by SDS-PAGE analysis; outline: as §1

SMILES	IC50 [1]	IC50 [2]	Ki [3]	T1/2 (Plasmodium falciparum [4])	T1/2 (Plasmodium falciparum [5])	inhibition (Plasmodium falciparum [6])	Activity (Plasmodium falciparum [7])	inhibition [8]	inhibition [9]	inhibition [10]	inhibition [11]	inhibition [12]	inhibition [13]	inhibition [14]	inhibition (Plasmodium falciparum [15])	inhibition [16]
CC(C)C[C@H](NC(=O)[C@H](Cc1ccccc1)NC(=O)Cc1ccc(O)cc1)B(O)O	52 nM	5 nM	6.4 nM	1.08 h	1.08 h	Active	Active	Active	Active	Active	Active	Active				
CC(=O)N1CCC[C@@H]1C(=O)N[C@@H](C)C(=O)N[C@@H](Cc1ccccc1)B(O)O	3400 nM	8 nM					Active						Active	inactive	Active	
Cc1ccc(S(=O)(=O)N[C@@H](CC(=O)NCC(C)(C)C)C(=O)N[C@@H](Cc2ccccc2)C(=O)N[C@@H](CC(C)C)B(O)O)cc1	1600 nM	29 nM						Active	Active	Active	Active	Active	Active			inactive
